From ChEMBL document CHEMBL1250442, “Inhibiting gene expression at transcription start sites in chromosomal DNA with antigene RNAs” (Nat Chem Biol, 2005)
Calls of active or inactive are those of the source. The calls are words filed in the database; no cut-off is given here.

Assays:
[1] = tested on: T47D; assay: Effect of DNA methylation at (+43) CpG site near androgen receptor transcription start site (-13) in human T47D cells by sodium bisulfite sequencing analysis; assay type: functional, cell-based
Method in brief: (§1)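 T47D cells (RPMI-1640, 10% FBS, NEAA, insulin; 37 °C, 5% CO2) transfected with agRNA duplexes via Oligofectamine, medium changed at 24 h. Genomic DNA bisulphite-treated, regions around AR and hPR-B start sites PCR-amplified (HotStarTaq, 100 ng treated DNA), gel-purified, TOPO TA cloned; 5–15 colonies per plate miniprepped and sequenced.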

[2] = tested on: T47D; assay: Effect of DNA methylation at (-124) CpG site near androgen receptor transcription start site (-13) in human T47D cells by sodium bisulfite sequencing analysis; assay type: functional, cell-based; method in brief: as §1
[3] = tested on: T47D; assay: Inhibition of PR-B gene expression in human T47D cells at 25 nM by syber green assay in presence of 10 nM estradiol; assay type: functional, cell-based
[4] = tested on: T47D; assay: Effect of DNA methylation at (+11) CpG site near androgen receptor transcription start site (-13) in human T47D cells by sodium bisulfite sequencing analysis; assay type: functional, cell-based
Method in brief: (§2)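 T47D cells grown in RPMI-1640 with 10% FBS, 0.5% NEAA, insulin and P/S at 37 °C, 5% CO2. They were plated at 80,000 cells/well 2 days before lipid transfection with 25 nM or 100 nM duplex, with medium changed at 24 h. Cells were harvested 5 days post-transfection. 100 ng bisulfite-treated DNA was PCR-amplified, and products were TA-cloned. 5–15 colonies per plate were sequenced.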

[5] = tested on: T47D; assay: Effect of DNA methylation at (-57) CpG site near androgen receptor transcription start site (-13) in human T47D cells by sodium bisulfite sequencing analysis; assay type: functional, cell-based; method in brief: as §1
[6] = tested on: T47D; assay: Effect of DNA methylation at (-178) CpG site near androgen receptor transcription start site (-13) in human T47D cells by sodium bisulfite sequencing analysis; assay type: functional, cell-based; method in brief: as §1
[7] = tested on: T47D; assay: Effect of DNA methylation at (-31) CpG site near androgen receptor transcription start site (-13) in human T47D cells by sodium bisulfite sequencing analysis; assay type: functional, cell-based; method in brief: as §1
[8] = tested on: T47D; assay: Inhibition of PR-A gene expression in human T47D cells at 25 nM by syber green assay in presence of 10 nM estradiol; assay type: functional, cell-based
[9] = tested on: T47D; assay: Inhibition of PR-A mRNA gene expression in human T47D cells at 100 nM by syber green assay; assay type: functional
Method in brief: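 T47D cells plated at 80,000/well without antibiotics two days before Oligofectamine transfection with agRNA duplex (25 or 100 nM final); medium changed at 24 h, harvest day 5 unless stated otherwise. TRIzol total RNA; PR mRNA by real-time PCR with SYBR Green: 50 °C 2 min, 95 °C 10 min, 40 cycles 95 °C 15 s/60 °C 1 min.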

[10] = tested on: T47D; assay: Effect of DNA methylation at (-52) CpG site near androgen receptor transcription start site (-13) in human T47D cells by sodium bisulfite sequencing analysis; assay type: functional, cell-based; method in brief: as §1
[11] = tested on: T47D; assay: Inhibition of PR-B mRNA gene expression in human T47D cells at 100 nM by syber green assay; assay type: functional
Method in brief: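 T47D cells in RPMI-1640 with 10% FBS, NEAA, insulin, 37 °C, 5% CO2. Plated two days before transfection without antibiotics. Oligofectamine-mediated duplex RNA transfection at 100 nM final, medium changed at 24 h, harvest five days post-transfection. Total RNA extracted with TRIzol. hPR mRNA quantified by SYBR Green qPCR: 50 °C 2 min, 95 °C 10 min, then 40 cycles of 95 °C 15 s / 60 °C 1 min.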

[12] = tested on: T47D; assay: Effect of DNA methylation at (-167) CpG site near androgen receptor transcription start site (-13) in human T47D cells by sodium bisulfite sequencing analysis; assay type: functional, cell-based; method in brief: as §1
[13] = tested on: T47D; assay: Effect of DNA methylation at (-132) CpG site near androgen receptor transcription start site (-13) in human T47D cells by sodium bisulfite sequencing analysis; assay type: functional, cell-based; method in brief: as §1
[14] = tested on: T47D; assay: Effect of DNA methylation at (+19) CpG site near androgen receptor transcription start site (-13) in human T47D cells by sodium bisulfite sequencing analysis; assay type: functional, cell-based; method in brief: as §2
[15] = tested on: T47D; assay: Inhibition of androgen receptor expression in human T47D cells after 12 days at 100 nM by syber green assay; assay type: functional, cell-based
Method in brief: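 AR expression in T47D cells, grown in RPMI-1640 with 10% FBS, NEAA and insulin. Plated antibiotic-free two days before Oligofectamine transfection with 100 nM duplex RNA; medium replaced after 24 h. TRIzol total RNA. SYBR Green real-time PCR: 50 °C 2 min, 95 °C 10 min, 40 cycles of 95 °C 15 s and 60 °C 1 min.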

[16] = tested on: T47D; assay: Effect of DNA methylation at (+1) CpG site near androgen receptor transcription start site (-13) in human T47D cells by sodium bisulfite sequencing analysis; assay type: functional, cell-based; method in brief: as §2
[17] = tested on: T47D; assay: Effect of DNA methylation at (-36) CpG site near androgen receptor transcription start site (-13) in human T47D cells by sodium bisulfite sequencing analysis; assay type: functional, cell-based; method in brief: as §1
[18] = tested on: T47D; assay: Effect of DNA methylation at (-43) CpG site near androgen receptor transcription start site (-13) in human T47D cells by sodium bisulfite sequencing analysis; assay type: functional, cell-based; method in brief: as §1
[19] = tested on: T47D; assay: Effect of DNA methylation at (-172) CpG site near androgen receptor transcription start site (-13) in human T47D cells by sodium bisulfite sequencing analysis; assay type: functional, cell-based; method in brief: as §1
[20] = tested on: T47D; assay: Effect of DNA methylation at (-122) CpG site near androgen receptor transcription start site (-13) in human T47D cells by sodium bisulfite sequencing analysis; assay type: functional, cell-based; method in brief: as §1
[21] = tested on: T47D; assay: Effect of DNA methylation at (-126) CpG site near androgen receptor transcription start site (-13) in human T47D cells by sodium bisulfite sequencing analysis; assay type: functional, cell-based; method in brief: as §1
[22] = tested on: T47D; assay: Effect of DNA methylation at (+11) CpG site near androgen receptor transcription start site (-9) in human T47D cells by sodium bisulfite sequencing analysis; assay type: functional, cell-based; method in brief: as §2
[23] = tested on: T47D; assay: Effect of DNA methylation at (-124) CpG site near androgen receptor transcription start site (-9) in human T47D cells by sodium bisulfite sequencing analysis; assay type: functional, cell-based; method in brief: as §1
[24] = tested on: T47D; assay: Effect of DNA methylation at (-52) CpG site near androgen receptor transcription start site (-9) in human T47D cells by sodium bisulfite sequencing analysis; assay type: functional, cell-based; method in brief: as §1
[25] = tested on: T47D; assay: Effect of DNA methylation at (-31) CpG site near androgen receptor transcription start site (-9) in human T47D cells by sodium bisulfite sequencing analysis; assay type: functional, cell-based; method in brief: as §1
[26] = tested on: T47D; assay: Effect of DNA methylation at (+1) CpG site near androgen receptor transcription start site (-9) in human T47D cells by sodium bisulfite sequencing analysis; assay type: functional, cell-based; method in brief: as §2
[27] = tested on: T47D; assay: Effect of DNA methylation at (-167) CpG site near androgen receptor transcription start site (-9) in human T47D cells by sodium bisulfite sequencing analysis; assay type: functional, cell-based; method in brief: as §1
[28] = tested on: T47D; assay: Effect of DNA methylation at (-126) CpG site near androgen receptor transcription start site (-9) in human T47D cells by sodium bisulfite sequencing analysis; assay type: functional, cell-based; method in brief: as §1
[29] = tested on: T47D; assay: Effect of DNA methylation at (-57) CpG site near androgen receptor transcription start site (-9) in human T47D cells by sodium bisulfite sequencing analysis; assay type: functional, cell-based; method in brief: as §1
[30] = tested on: T47D; assay: Effect of DNA methylation at (-178) CpG site near androgen receptor transcription start site (-9) in human T47D cells by sodium bisulfite sequencing analysis; assay type: functional, cell-based; method in brief: as §1
[31] = tested on: T47D; assay: Effect of DNA methylation at (-172) CpG site near androgen receptor transcription start site (-9) in human T47D cells by sodium bisulfite sequencing analysis; assay type: functional, cell-based; method in brief: as §1
[32] = tested on: T47D; assay: Effect of DNA methylation at (-132) CpG site near androgen receptor transcription start site (-9) in human T47D cells by sodium bisulfite sequencing analysis; assay type: functional, cell-based; method in brief: as §1
[33] = tested on: T47D; assay: Effect of DNA methylation at (-122) CpG site near androgen receptor transcription start site (-9) in human T47D cells by sodium bisulfite sequencing analysis; assay type: functional, cell-based; method in brief: as §1
[34] = tested on: T47D; assay: Effect of DNA methylation at (+19) CpG site near androgen receptor transcription start site (-9) in human T47D cells by sodium bisulfite sequencing analysis; assay type: functional, cell-based; method in brief: as §2
[35] = tested on: T47D; assay: Effect of DNA methylation at (-36) CpG site near androgen receptor transcription start site (-9) in human T47D cells by sodium bisulfite sequencing analysis; assay type: functional, cell-based; method in brief: as §1
[36] = tested on: T47D; assay: Effect of DNA methylation at (-43) CpG site near androgen receptor transcription start site (-9) in human T47D cells by sodium bisulfite sequencing analysis; assay type: functional, cell-based; method in brief: as §1
[37] = tested on: T47D; assay: Effect of DNA methylation at (+43) CpG site near androgen receptor transcription start site (-9) in human T47D cells by sodium bisulfite sequencing analysis; assay type: functional, cell-based; method in brief: as §1

Cc1cn(CC(=O)N(CCNC(=O)CN(CCNC(=O)CN(CCNC(=O)CN(CCNC(=O)CN(CCNC(=O)CN(CCNC(=O)CN(CCNC(=O)CN(CCNC(=O)CN(CCNC(=O)CN(CCNC(=O)CN(CCNC(=O)CN(CCNC(=O)CN(CCNC(=O)CN(CCNC(=O)CN(CCNC(=O)CN(CCNC(=O)CN(CCNC(=O)CN(CCNC(=O)CN(CCNC(=O)CN(CCNC(=O)CN)C(=O)Cn2ccc(N)nc2=O)C(=O)Cn2ccc(=O)[nH]c2=O)C(=O)Cn2ccc(N)nc2=O)C(=O)Cn2ccc(=O)[nH]c2=O)C(=O)Cn2ccc(N)nc2=O)C(=O)Cn2ccc(N)nc2=O)C(=O)Cn2cnc3c(N)ncnc32)C(=O)Cn2ccc(N)nc2=O)C(=O)Cn2ccc(N)nc2=O)C(=O)Cn2ccc(=O)[nH]c2=O)C(=O)Cn2ccc(N)nc2=O)C(=O)Cn2ccc(N)nc2=O)C(=O)Cn2ccc(N)nc2=O)C(=O)Cn2cnc3c(N)ncnc32)C(=O)Cn2cnc3c(=O)[nH]c(N)nc32)C(=O)Cn2ccc(N)nc2=O)C(=O)Cn2cnc3c(=O)[nH]c(N)nc32)C(=O)Cn2ccc(N)nc2=O)C(=O)Cn2ccc(N)nc2=O)CC(=O)NCCN(CC(=O)NCC(=O)O)C(=O)Cn2cc(C)c(=O)[nH]c2=O)c(=O)[nH]c1=O
Activity [1]: inactive | Activity [2]: inactive | inhibition [3]: Active | Activity [4]: inactive | Activity [5]: inactive | Activity [6]: inactive | Activity [7]: inactive | inhibition [8]: Active | inhibition at 0.1 µM [9]: 100% | Activity [10]: inactive | inhibition at 0.1 µM [11]: 100% | Activity [12]: inactive | Activity [13]: inactive | Activity [14]: inactive | inhibition [15]: Active | Activity [16]: inactive | Activity [17]: inactive | Activity [18]: inactive | Activity [19]: inactive | Activity [20]: inactive | Activity [21]: inactive

Cc1cn(CC(=O)N(CCNC(=O)CN(CCNC(=O)CN(CCNC(=O)CN(CCNC(=O)CN(CCNC(=O)CN(CCNC(=O)CN(CCNC(=O)CN(CCNC(=O)CN(CCNC(=O)CN(CCNC(=O)CN(CCNC(=O)CN(CCNC(=O)CN(CCNC(=O)CN(CCNC(=O)CN(CCNC(=O)CN(CCNC(=O)CN(CCNC(=O)CN(CCNC(=O)CN(CCNC(=O)CN(CCNC(=O)CN)C(=O)Cn2ccc(N)nc2=O)C(=O)Cn2ccc(N)nc2=O)C(=O)Cn2cnc3c(N)ncnc32)C(=O)Cn2ccc(N)nc2=O)C(=O)Cn2ccc(N)nc2=O)C(=O)Cn2ccc(=O)[nH]c2=O)C(=O)Cn2ccc(N)nc2=O)C(=O)Cn2ccc(N)nc2=O)C(=O)Cn2ccc(N)nc2=O)C(=O)Cn2cnc3c(N)ncnc32)C(=O)Cn2cnc3c(=O)[nH]c(N)nc32)C(=O)Cn2ccc(N)nc2=O)C(=O)Cn2cnc3c(=O)[nH]c(N)nc32)C(=O)Cn2ccc(N)nc2=O)C(=O)Cn2ccc(N)nc2=O)C(=O)Cn2ccc(N)nc2=O)C(=O)Cn2ccc(N)nc2=O)C(=O)Cn2ccc(N)nc2=O)C(=O)Cn2ccc(=O)[nH]c2=O)CC(=O)NCCN(CC(=O)NCC(=O)O)C(=O)Cn2cc(C)c(=O)[nH]c2=O)c(=O)[nH]c1=O
Activity [22]: inactive | Activity [23]: inactive | Activity [24]: inactive | Activity [25]: inactive | inhibition [3]: Active | Activity [26]: inactive | Activity [27]: inactive | Activity [28]: inactive | Activity [29]: inactive | Activity [30]: inactive | inhibition [8]: Active | inhibition at 0.1 µM [9]: 82% | inhibition at 0.1 µM [11]: 82% | Activity [31]: inactive | Activity [32]: inactive | Activity [33]: inactive | inhibition [15]: Active | Activity [34]: inactive | Activity [35]: inactive | Activity [36]: inactive | Activity [37]: inactive
